Assay outcomes as filed in PubChem BioAssay.
KLK5 inh = kallikrein 5 (human) inhibition | inhibition, % at 5 µM | recombinant hK5, fluorogenic AMC substrate cleavage | AID 873 | Q9Y337 | 0.59% of 210,000 active;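 active = inhibition of 40% or more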;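 note: 0% = enzyme controls without compound and 100% = no-enzyme blanks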
Lipid droplet = modulators of hepatic lipid droplet formation | 0.4% of 240,000 active | inhibition, % at 6.5 µM | AML12 mouse hepatocytes, oleate lipid droplets, BODIPY imaging | AID 1656;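 active = lipid droplet intensity inhibited by at least 50%, with more than 500 cells counted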
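Assay system: AML12 mouse liver cells | Compound dosing: One dose, 6.5 µM compound | Read-out basis: Droplet intensity reduction, % inhibition | Measured by: Fluorescence imaging, 20x objective, two fields per well | Schedule: Overnight treatment with compound plus oleate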
FXIa inh 1536 = factor XIa (human) inhibition | inhibition, % at 5 µM | 0.14% of 220,000 active | purified FXIa, Boc-Glu-Ala-Arg-AMC fluorogenic substrate | P03951;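 active = inhibition of at least 40%; inactive = inhibition below 40%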;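 note: fluorescence of freed AMC excited at 355 nm; 0% = enzyme without compound and 100% = no enzyme blank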
Target sequence (P03951 19-387 limits assumed): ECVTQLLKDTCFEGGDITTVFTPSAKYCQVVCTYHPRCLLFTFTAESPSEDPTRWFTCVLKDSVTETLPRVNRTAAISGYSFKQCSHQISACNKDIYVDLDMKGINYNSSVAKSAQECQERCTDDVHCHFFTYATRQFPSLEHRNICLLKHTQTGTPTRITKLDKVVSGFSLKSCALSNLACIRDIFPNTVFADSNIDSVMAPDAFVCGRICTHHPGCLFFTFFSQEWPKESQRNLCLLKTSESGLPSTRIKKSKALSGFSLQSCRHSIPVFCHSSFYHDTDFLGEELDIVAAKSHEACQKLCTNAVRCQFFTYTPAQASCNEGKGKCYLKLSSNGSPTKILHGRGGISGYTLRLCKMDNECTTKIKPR
Target sequence (P03951 388-625 limits assumed): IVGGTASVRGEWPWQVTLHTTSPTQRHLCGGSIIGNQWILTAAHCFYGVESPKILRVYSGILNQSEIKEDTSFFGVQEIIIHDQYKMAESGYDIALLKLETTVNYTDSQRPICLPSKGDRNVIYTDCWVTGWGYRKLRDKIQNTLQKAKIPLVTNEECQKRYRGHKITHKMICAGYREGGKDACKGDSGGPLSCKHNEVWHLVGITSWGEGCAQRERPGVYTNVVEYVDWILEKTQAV
FXIIa inh = factor XIIa (human) inhibition. purified FXIIa, Boc-QGR-AMC fluorogenic substrate, 2 h. inhibition, % at 5 µM. 0.3% of 220,000 active. AID 800; in the data active = inhibition above about 40%;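 note: 0% = enzyme with no compound and 100% = blank without enzyme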
Biofilm kill mix = mixtures killing C. albicans biofilm | C. albicans biofilm persisters + clotrimazole, fluorescence viability; primary screen in compound mixtures of four per well | inhibition, % at 7.6 µM | 0.02% of 120,000 active | AID 1242;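 active = inhibition above 30.3% in the primary screen of four-compound pools, then above 30% when the compound was retested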;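 note: compounds exposed to preformed 24 h biofilms for 48 h; 0% = untreated biofilm control and 100% = clotrimazole plus chlorhexidine kill blank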
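Incubation: 24 h biofilm formation, then 48 h compound exposure, 37 °C | Material: C. albicans biofilms | Buffer or medium: RPMI/MOPS medium, pH 7.0 | Measured by: 2-h Alamar Blue fluorescence, 535/590 nm excitation/emission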
Thrombin inh = blocks human thrombin protease activity. AID 1046. P00734. inhibition, % at 5 µM. 0.26% of 220,000 active. alpha-thrombin, Boc-VPR-AMC fluorogenic substrate cleavage;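 active = inhibition at or above 40%; inactive = inhibition below 40%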;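 note: 0% = enzyme with no compound and 100% = wells without enzyme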
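Test system: human alpha-thrombin; medium: pH 7.5 Tris-saline with Tween 20; times: reaction at room temperature; signal: AMC fluorescence at 355 nm excitation and 460 nm emission; also added: Boc-VPR-AMC substrate, 15 µM final; dosing: one concentration per compound, 5 µM, with 0.2% DMSO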
Lipid drop inh = confirmation of inhibitors of hepatic lipid droplet formation. shares compounds with Lipid droplet. AML12 mouse hepatocytes, BODIPY lipid droplet imaging; droplets induced with 100 µM oleic acid. inhibition, % at 5.2 µM. 65% of 870 active;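 active = inhibition of lipid droplet metric at least 50%, with more than 300 cells in each of four replicates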;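 note: plate controls were DMSO with oleic acid for no effect and 5 µM Triacsin-C for full effect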
AML12 tox img = counter-screen for cytotoxicity in AML12 mouse hepatocytes | shares compounds with Lipid droplet | DAPI nuclear morphology cytotoxicity imaging; hits give high values; cells fed 100 µM oleate overnight | z-score at 5 µM | 3% of 870 active | AID 463200; in the data active = z-score above about 6.3;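 note: compound exposure lasted overnight at 37 °C before fixation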
AML12 tox ATP = confirmation of cytotoxicity in AML12 mouse hepatocytes; AID 463219; shares compounds with Lipid droplet; AML12 mouse hepatocyte viability, ATP luminescence; cells loaded with 100 µM oleic acid; cytotoxicity, % at 50 µM; 530 tested, under 10 active;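 active = cytotoxicity above 50% in each of four replicates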;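 note: compound exposure lasted overnight at 37 °C before the ATP read; 0% = DMSO-treated cells and 100% = wells with no cells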
Numbers without * were called inactive; · = no result shown. Only some compounds are listed: those with a hit (about 1.1% of all), similar ones and a draw of the others.

SMILES	KLK5 inh	Lipid droplet	FXIa inh 1536	FXIIa inh	Biofilm kill mix	Thrombin inh	Lipid drop inh	AML12 tox img	others
COc1cccc(-c2ccc(C#N)c(SCC(=O)NCCc3cccc(Cl)c3)n2)c1	-4	·	-12	-18	·	-6	·	·
Cc1ccc(C)c(C(=O)N2CCN(c3ncccn3)CC2)c1	·	57*	·	·	·	·	-13	-0.17
Cc1cc2nn(-c3ccc(Cl)cc3)nc2cc1N	·	62*	·	·	·	·	73*	0.24	AML12 tox ATP=49
Cc1ccc(CC(=O)Nc2cc(C)on2)cc1	·	-8	·	·	·	·	·	·
CCCc1nc2c(=O)[nH]c3ccccc3c2o1	44*	·	5	16	·	18	·	·
CN(C)CCCNc1ccc(-c2nn(C)c(=O)c3ccccc23)cc1[N+](=O)[O-]	-1	4	-2	11	-1	-5	·	·
COC(=O)c1ccc(CSC2=NCCS2)cc1	-15	8	7	8	11	-6	·	·
CC(C)COc1cccc(-c2cc(C(=O)Nc3ccon3)c3ccccc3n2)c1	·	50*	·	·	·	·	81*	0.025	AML12 tox ATP=-10
CCOc1ccc(CN(C)C(=O)CNC(=O)c2ccc(Br)o2)cc1OC	·	80*	·	·	·	·	85*	0.71	AML12 tox ATP=13
COc1ccc(CCN2C(=O)CC(N3CCOCC3)C2=O)cc1 (stereo not drawn)	3	11	0	4	·	-3	·	·
COc1ccc(OC)c(CCNC(=O)C(C)n2nc(C)c3c(C)n(-c4ccc(C)cc4)nc3c2=O)c1 (stereo not drawn)	·	60*	·	·	·	·	99*	-0.052	AML12 tox ATP=22
CCn1ccnc1CN(C)Cc1c(C(=O)N2CCCCCCC2)nc2ccc(Cl)cn12	·	-14	·	·	·	·	·	·
OC(c1ccccc1)c1nccc2ccccc12 (stereo not drawn)	-5	-31	-2	3	7	5	·	·
CCc1ccc(-n2c(=O)c3ccccc3n(CC(=O)C(C)(C)C)c2=O)cc1	-11	-4	-6	-4	-3	-3	·	·
O=c1[nH]cc(S(=O)(=O)NCc2ccccc2)c(=O)[nH]1	·	-8	·	·	·	·	·	·
CCCCCCn1c(SCC(=O)Nc2cc(C)on2)nc2ccccc2c1=O	-10	68*	0	3	·	-7	97*	0.23	AML12 tox ATP=22
CC(=O)Nc1ccc(-c2csc(NC(=O)Cc3cccc(F)c3)n2)cc1	·	64*	·	·	·	·	100*	0.11	AML12 tox ATP=-14
CC(=O)c1c(C)n(-c2ccccc2Br)c2ccc(O)cc12	·	-1	·	·	·	·	·	·
CCOC(=O)c1c(S(=O)(=O)NCC(=O)Nc2ccc(F)cc2)c(C)n(C)c1C	·	-8	·	·	·	·	·	·
CN(c1cccc2cccnc12)S(=O)(=O)c1ccccc1	·	-13	·	·	·	·	·	·
c1ccc(CNC2=NCCC2)nc1	-2	4	-1	13	·	2	·	·
CCc1nn2c(N3CCOCC3)cc(C)nc2c1-c1ccc(F)cc1	3	88*	6	5	·	-9	110*	0.76	AML12 tox ATP=2
CCCN(CCC)CCCNS(=O)(=O)c1ccc2c(c1)oc(=O)n2C	1	0	10	26	·	0	·	·
Cc1cc(C)nc(Nc2nc3ccccc3[nH]2)n1	-18	58*	-8	-4	·	-12	26	-0.94
C/C(=N\NC(=O)CNC(=O)c1ccc(F)cc1)c1ccco1	·	1	·	·	·	·	·	·
SMILES	KLK5 inh	Lipid droplet	FXIa inh 1536	FXIIa inh	Biofilm kill mix	Thrombin inh	Lipid drop inh	AML12 tox img	others
Cc1cc(N2CCN(C)CC2)n2nc(-c3ccc(Cl)cc3)nc2n1	1	61*	2	7	11	1	22	-0.26
CCOc1ccc(N(C)C(=O)CCc2nnc3ccc(NCc4ccco4)nn23)cc1	·	-2	·	·	·	·	·	·
O=[N+]([O-])c1sccc1CS(=O)(=O)c1ccccc1	-6	71*	-7	8	17	-3	29	-0.14
CCOc1ccc(CCNC(=O)CCc2nc(-c3ccc(C)cc3)no2)cc1OCC	16	·	-2	5	·	-4	·	·
COc1ccc(CCNC(=O)C2CC3Cn4c(nc5cc6ccccc6cc54)C3N2C)cc1 (stereo not drawn)	1	51*	0	9	17	0	8	0.47
O=C(Nc1ccc2c(c1)OCO2)c1ccc2c(c1)OCO2	-7	1	-6	9	19	-6	·	·
CCc1nnc(NC(=O)CSc2nnc(C)c(=O)n2N)s1	·	-6	·	·	·	·	·	·
Cc1cc(C[n+]2cc(Br)ccc2N)c2ncccc2c1	6	-14	1	9	16	2	·	·
CCN(CC)C(=O)CC(c1ccc(OC)cc1)c1c(OC)cc(OC)c2ccc(=O)oc12 (stereo not drawn)	-2	64*	-2	5	20	-3	9	0.45
O=c1[nH]cnc2sc3c(c12)CCN(Cc1ccccc1)C3	-6	55*	-2	8	11	-3	24	-0.011
COc1ccc2c(c1)-c1c(ssc1=S)C(C)(C)N2S(=O)(=O)c1ccc(C)cc1	-5	51*	1	10	10	-3	61	1.3
Cc1nn(C)c(C(=O)N/N=C/c2cccnc2)c1Br	·	3	·	·	·	·	·	·
Cc1cccc(N(Cc2cc(=O)[nH]c3ccccc23)C(=O)CCl)c1	·	55*	·	·	·	·	80*	0.32
Cc1cc2c(cc1S(=O)(=O)CCC(=O)NC1CCCCC1C)OCC(=O)N2 (stereo not drawn)	·	-3	·	·	·	·	·	·
CC(=O)Nc1ccc(-c2csc(NC(=O)Cc3ccccc3F)n2)cc1	·	58*	·	·	·	·	75*	-0.2	AML12 tox ATP=-5
COc1ccc(N2CCN(CCNC(=O)Nc3ccc([N+](=O)[O-])cc3OC)CC2)cc1	·	0	·	·	·	·	·	·
COc1ccc(CCN2C(=O)CC(N3CCOCC3)C2=O)cc1OC (stereo not drawn)	-7	51*	5	11	5	-3	25	-0.31
O=C(NCc1cccs1)C1CCC(CNS(=O)(=O)c2cccs2)CC1 (stereo not drawn)	3	52*	3	13	·	-1	47	-0.91
